From ChEMBL document CHEMBL1926614, “Substituted thiazoles V. synthesis and antitumor activity of novel thiazolo[2,3-b]quinazoline and pyrido[4,3-d]thiazolo[3,2-a]pyrimidine analogues” (2012)
Calls of active or inactive are those of the source. No cut-off for these calls is given here.

Legend:
Assay type in all cases: functional
HCT-15 = experiment: Growth inhibition of human HCT15 cells at 10 uM after 48 hrs by coulter counting
Summary of the method: (§1)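 Single-dose primary screen across the full NCI 60-cell-line panel. Stocks were made in DMSO and diluted in PBS to a final DMSO below 1%. Cultures at 6 × 10⁴ cells/ml were run in duplicate wells alongside PBS/DMSO vehicle controls at 37 °C in humidified 5% CO₂. Data were expressed as percent growth of treated cells.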

CCRF-CEM = experiment: Growth inhibition of human CCRF-CEM cells at 10 uM after 48 hrs by coulter counting; settings: read-out: GI; summary of the method: as §1
HL-60(TB) = experiment: Growth inhibition of human HL-60(TB) cells at 10 uM after 48 hrs by coulter counting; settings: HL-60, 48 h, read-out: GI
Summary of the method: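 Test compound was dissolved in DMSO and diluted in phosphate-buffered saline to a final DMSO level below 1%. Dilutions were plated in duplicate with cell culture at 6 × 10⁴ cells/ml. Vehicle controls held PBS and DMSO at matching dilutions. Incubation was at 37 °C, humidified, under 5% CO₂. Data were reported as percent growth of treated cells.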

MOLT-4 = experiment: Growth inhibition of human MOLT4 cells at 10 uM after 48 hrs by coulter counting; settings: for inhibition of growth at 10 µM: MOLT-4, 48 h, read-out: GI; summary of the method: as §1
NCI-H23 = experiment: Growth inhibition of human NCI-H23 cells at 10 uM after 48 hrs by coulter counting; settings: NCI-H23, 48 h, read-out: GI; summary of the method: as §1
SF-268 = experiment: Growth inhibition of human SF268 cells at 10 uM after 48 hrs by coulter counting; settings: SF-268, 48 h, read-out: GI; summary of the method: as §1
SF-295 = experiment: Growth inhibition of human SF295 cells at 10 uM after 48 hrs by coulter counting; settings: SF-295, 48 h, read-out: GI; summary of the method: as §1
SNB-75 = experiment: Growth inhibition of human SNB75 cells at 10 uM after 48 hrs by coulter counting; settings: SNB-75, 48 h, read-out: GI; summary of the method: as §1
U-251 = experiment: Growth inhibition of human U251 cells at 10 uM after 48 hrs by coulter counting; settings: for inhibition of growth at 10 µM: U-251, 48 h, read-out: GI
Summary of the method: (§2)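 Single-dose screen in the NCI 60 human tumor cell line panel (nine subpanels). Compounds dissolved in DMSO and diluted in phosphate buffered saline, keeping final DMSO below 1%. Added in duplicate wells to cells at 6 × 10⁴ cells/ml. Controls held PBS and DMSO at matching dilutions. Incubated at 37 °C, humidified, 5% CO₂. Reported as percent growth of treated cells.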

ACHN = experiment: Growth inhibition of human ACHN cells at 10 uM after 48 hrs by coulter counting; settings: for inhibition of growth at 10 µM: read-out: GI; summary of the method: as §1
MCF7 = experiment: Growth inhibition of human MCF7 cells at 10 uM after 48 hrs by coulter counting; settings: MCF7, 48 h, read-out: GI; summary of the method: as §1
BT-549 = experiment: Growth inhibition of human BT549 cells at 10 uM after 48 hrs by coulter counting; settings: BT-549, 48 h, read-out: GI; summary of the method: as §1
T47D = experiment: Growth inhibition of human T47D cells at 10 uM after 48 hrs by coulter counting; settings: read-out: GI; summary of the method: as §2
OVCAR-8 = experiment: Growth inhibition of human OVCAR8 cells at 10 uM after 48 hrs by coulter counting; settings: for inhibition of growth at 10 µM: OVCAR-8, 48 h, read-out: GI; summary of the method: as §1
TK-10 = experiment: Growth inhibition of human TK10 cells at 10 uM after 48 hrs by coulter counting; settings: TK-10, 48 h, read-out: GI; summary of the method: as §2

Row | SMILES | growth inhibition (GI) (HCT-15) | inhibition of growth at 10 µM (CCRF-CEM) [%] | inhibition of growth at 10 µM (HL-60(TB)) [%] | growth inhibition (GI) (MOLT-4) | inhibition of growth at 10 µM (NCI-H23) [%] | inhibition of growth at 10 µM (SF-268) [%] | inhibition of growth at 10 µM (SF-295) [%] | inhibition of growth at 10 µM (SNB-75) [%] | inhibition of growth at 10 µM (U-251) [%] | growth inhibition (GI) (ACHN) | inhibition of growth at 10 µM (MCF7) [%] | inhibition of growth at 10 µM (BT-549) [%] | inhibition of growth at 10 µM (T47D) [%] | inhibition of growth at 10 µM (OVCAR-8) [%] | inhibition of growth at 10 µM (TK-10) [%] | inhibition of growth at 10 µM (MOLT-4) [%] | growth inhibition (GI) (U-251) | inhibition of growth at 10 µM (ACHN) [%] | growth inhibition (GI) (OVCAR-8) | inhibition of growth at 10 µM (HCT-15; HCT-15, 48 h, read-out: GI) [%]
1 | CCN1CC2=C(N=C3SC=C(C)N3C2c2ccc(OC)c(OC)c2)/C(=C/c2ccc(OC)c(OC)c2)C1 (stereo not given) | Active | 97.8 | 72.1 | Active | 67.6 | 89.4 | 69.2 | 68.1 | 97.9 | Active | 84.5 | 57 | 26.2 | 96.5 | 98.8 |  |  |  |  | 
2 | CCN1CC2=C(N=C3SC=CN3C2c2ccc(OC)cc2)/C(=C/c2ccc(OC)cc2)C1 (stereo not given) | Active | 97.3 | 84 |  | 54.8 | 85.5 | 71.8 | 22.3 |  |  | 74.3 | 55.2 | 24.4 |  | 70 | 90.4 | Active | 83 | Active | 
3 | CCN1CC2=C(N=C3SC=CN3C2c2ccc(OC)c(OC)c2)/C(=C/c2ccc(OC)c(OC)c2)C1 (stereo not given) |  | 94 | 48.3 |  | 43.9 | 76 | 82.2 | 71.4 | 90 |  | 80.5 | > 10 | > 10 | 95.9 | 46.5 | 67.9 |  | 79.5 |  | 75.8
